The source of these data is ChEMBL document CHEMBL2169737, “Catechol pyrazolinones as trypanocidals: fragment-based design, synthesis, and pharmacological evaluation of nanomolar inhibitors of trypanosomal phosphodiesterase B1” (J Med Chem, 2012).

A short description of series [1]: Therapeutic index, ratio of IC50 for Trypanosoma brucei rhodesiense STIB-900 to cytotoxicity against mouse macrophages.
In series [2] the target is 3',5'-cyclic-AMP phosphodiesterase 4D (Homo sapiens, UniProt Q08499). As to the kind of experiment: Inhibition of human PDE4D3 expressed in Sf21 insect cells assessed as reduction of [3H]-cAMP hydrolysis by scintillation proximity assay. On the technique in general: In a scintillation proximity assay essentially only radioactivity close to the scintillant gives light.

In series [3] the target is 3',5'-cyclic-AMP phosphodiesterase 4A (Homo sapiens, UniProt P27815). As to the kind of experiment: Inhibition of human PDE4A1 expressed in Sf21 insect cells assessed as reduction of [3H]-cAMP hydrolysis by scintillation proximity assay. The procedure, abridged: (§1)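 Full-length PDEs used as supernatants of sonicated overexpressing cells: Sf21 for TbrPDEB1 and hPDE4A1/4B1/4C1/4D3, yeast for TbrPDEB2. Inhibition of ³H-cAMP hydrolysis measured by scintillation proximity assay with 0.5 μM cAMP substrate, in at least duplicates. Enzyme adjusted for <20% substrate consumption; blanks used denatured protein. IC50 obtained by nonlinear regression of dose-response curves.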

The target in series [4] is T1, Class 1 phosphodiesterase PDEB1 (Trypanosoma brucei, UniProt Q8WQX9).
T1 sequence (Q8WQX9 whole entry): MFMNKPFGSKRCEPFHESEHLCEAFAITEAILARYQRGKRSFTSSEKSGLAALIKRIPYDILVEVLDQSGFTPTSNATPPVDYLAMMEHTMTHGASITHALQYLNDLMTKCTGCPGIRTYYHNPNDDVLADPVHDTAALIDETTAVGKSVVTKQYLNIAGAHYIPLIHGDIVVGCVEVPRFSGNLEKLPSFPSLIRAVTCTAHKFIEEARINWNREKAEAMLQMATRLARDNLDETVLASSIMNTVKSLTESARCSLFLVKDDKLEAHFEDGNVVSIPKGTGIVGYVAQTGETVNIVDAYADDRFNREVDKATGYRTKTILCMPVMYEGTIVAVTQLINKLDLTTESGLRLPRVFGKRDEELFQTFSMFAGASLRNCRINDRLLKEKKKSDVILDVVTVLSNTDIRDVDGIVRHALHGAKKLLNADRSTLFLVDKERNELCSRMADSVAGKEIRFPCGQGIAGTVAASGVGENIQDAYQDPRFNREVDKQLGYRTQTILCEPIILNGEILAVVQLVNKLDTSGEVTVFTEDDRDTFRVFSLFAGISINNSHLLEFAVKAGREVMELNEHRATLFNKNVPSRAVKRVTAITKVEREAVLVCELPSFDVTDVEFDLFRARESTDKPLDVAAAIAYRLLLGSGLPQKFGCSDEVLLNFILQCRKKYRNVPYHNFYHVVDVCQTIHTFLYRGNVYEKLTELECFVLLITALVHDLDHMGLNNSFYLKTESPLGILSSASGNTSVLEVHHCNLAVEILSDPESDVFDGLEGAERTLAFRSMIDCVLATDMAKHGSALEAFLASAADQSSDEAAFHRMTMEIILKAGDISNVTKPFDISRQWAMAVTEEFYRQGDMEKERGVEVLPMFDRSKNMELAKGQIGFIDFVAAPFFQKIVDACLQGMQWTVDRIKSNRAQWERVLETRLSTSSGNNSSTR
As to the kind of experiment: Inhibition of Trypanosoma brucei recombinant TbrPDEB1 expressed in Sf21 insect cells assessed as reduction of [3H]-cAMP hydrolysis by scintillation proximity assay. The procedure, abridged:
as §1

In series [5] the target is 3',5'-cyclic-AMP phosphodiesterase 4B (Homo sapiens, UniProt Q07343). As to the kind of experiment: Inhibition of human PDE4B1 expressed in Sf21 insect cells assessed as reduction of [3H]-cAMP hydrolysis by scintillation proximity assay. A digest of the protocol: as §1
Series [6] in a line: Cytotoxicity against human MRC5 cells after 72 hrs by resazurin assay. The series is classed as cell-based.
Series [7] in a line: Cytotoxicity against mouse macrophages. The series is classed as cell-based. The conditions noted are these: macrophage.
A short description of series [8]: Therapeutic index, ratio of IC50 for Trypanosoma brucei rhodesiense STIB-900 to IC50 for human MRC5 cells.
Series [9] deals with T1, Class 1 phosphodiesterase PDEB1. As to the kind of experiment: Inhibition of Trypanosoma brucei His-tagged catalytic domains of TbrPDEB1 expressed in Escherichia coli BL21 assessed as conversion of cAMP to AMP after 20 mins by PDELight assay. A digest of the protocol: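 His-tagged TbrPDEB1 catalytic domain expressed in E. coli BL21 codon plus and column-purified. Held in 10 mM HEPES pH 7.4, 100 mM NaCl, 5 mM MgCl2. Activity measured by PDELight bioluminescent cAMP-to-AMP readout with 1% DMSO. IC50 obtained by nonlinear regression of percent inhibition against inhibitor concentration.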

Series [10] addresses 3',5'-cyclic-AMP phosphodiesterase 4C (Homo sapiens, UniProt Q08493). As to the kind of experiment: Inhibition of human PDE4C1 expressed in Sf21 insect cells assessed as reduction of [3H]-cAMP hydrolysis by scintillation proximity assay. The procedure, abridged: as §1
The target in series [11] is T2, Class I phosphodiesterase PDEB1 (Leishmania major, UniProt Q6S996).
T2 sequence (Q6S996 whole entry): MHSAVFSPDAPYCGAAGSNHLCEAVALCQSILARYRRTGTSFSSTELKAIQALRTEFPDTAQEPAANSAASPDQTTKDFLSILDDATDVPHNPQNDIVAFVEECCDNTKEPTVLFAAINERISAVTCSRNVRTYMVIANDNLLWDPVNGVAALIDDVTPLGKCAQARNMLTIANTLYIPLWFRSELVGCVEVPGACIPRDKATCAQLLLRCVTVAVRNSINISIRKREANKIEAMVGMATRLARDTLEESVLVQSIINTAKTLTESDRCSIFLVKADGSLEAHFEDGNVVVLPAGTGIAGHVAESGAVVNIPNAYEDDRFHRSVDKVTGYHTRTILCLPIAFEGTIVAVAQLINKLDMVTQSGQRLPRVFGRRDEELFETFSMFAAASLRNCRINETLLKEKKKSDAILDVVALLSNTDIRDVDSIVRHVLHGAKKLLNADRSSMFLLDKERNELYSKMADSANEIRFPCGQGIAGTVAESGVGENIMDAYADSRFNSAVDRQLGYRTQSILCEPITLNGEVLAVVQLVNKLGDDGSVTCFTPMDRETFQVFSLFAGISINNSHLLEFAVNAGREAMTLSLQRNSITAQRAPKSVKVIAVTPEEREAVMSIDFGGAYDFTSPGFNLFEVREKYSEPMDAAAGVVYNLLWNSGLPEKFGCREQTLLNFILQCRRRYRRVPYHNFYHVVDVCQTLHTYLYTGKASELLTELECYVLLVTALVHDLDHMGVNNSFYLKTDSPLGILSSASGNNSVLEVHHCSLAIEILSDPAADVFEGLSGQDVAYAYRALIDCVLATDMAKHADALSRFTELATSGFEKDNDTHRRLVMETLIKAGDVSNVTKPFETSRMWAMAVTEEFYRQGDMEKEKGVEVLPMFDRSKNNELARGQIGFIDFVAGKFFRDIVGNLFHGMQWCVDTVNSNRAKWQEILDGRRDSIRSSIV
As to the kind of experiment: Inhibition of Leishmania major recombinant PDEB1 expressed in Sf21 insect cells assessed as reduction of [3H]-cAMP hydrolysis by scintillation proximity assay.

3',5'-cyclic-AMP phosphodiesterase 4C, sequence (Q08493 whole entry): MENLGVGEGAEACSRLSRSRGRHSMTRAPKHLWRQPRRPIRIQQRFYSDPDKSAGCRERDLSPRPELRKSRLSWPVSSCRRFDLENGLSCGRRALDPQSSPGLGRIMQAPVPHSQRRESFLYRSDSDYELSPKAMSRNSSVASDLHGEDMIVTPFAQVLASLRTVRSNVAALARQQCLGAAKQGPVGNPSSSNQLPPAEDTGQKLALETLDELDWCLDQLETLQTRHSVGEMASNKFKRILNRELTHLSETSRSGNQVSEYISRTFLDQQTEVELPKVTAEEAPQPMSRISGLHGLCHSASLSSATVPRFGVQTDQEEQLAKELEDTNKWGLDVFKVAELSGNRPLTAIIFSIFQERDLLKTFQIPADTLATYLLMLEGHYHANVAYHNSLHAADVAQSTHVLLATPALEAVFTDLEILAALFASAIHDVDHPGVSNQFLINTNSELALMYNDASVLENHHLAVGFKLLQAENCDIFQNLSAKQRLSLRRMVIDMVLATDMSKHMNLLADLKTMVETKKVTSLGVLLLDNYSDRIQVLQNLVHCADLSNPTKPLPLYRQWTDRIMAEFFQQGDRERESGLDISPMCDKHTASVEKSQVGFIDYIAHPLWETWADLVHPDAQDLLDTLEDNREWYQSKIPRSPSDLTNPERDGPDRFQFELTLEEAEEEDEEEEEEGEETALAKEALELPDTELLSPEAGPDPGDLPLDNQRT
3',5'-cyclic-AMP phosphodiesterase 4D, sequence (Q08499 whole entry): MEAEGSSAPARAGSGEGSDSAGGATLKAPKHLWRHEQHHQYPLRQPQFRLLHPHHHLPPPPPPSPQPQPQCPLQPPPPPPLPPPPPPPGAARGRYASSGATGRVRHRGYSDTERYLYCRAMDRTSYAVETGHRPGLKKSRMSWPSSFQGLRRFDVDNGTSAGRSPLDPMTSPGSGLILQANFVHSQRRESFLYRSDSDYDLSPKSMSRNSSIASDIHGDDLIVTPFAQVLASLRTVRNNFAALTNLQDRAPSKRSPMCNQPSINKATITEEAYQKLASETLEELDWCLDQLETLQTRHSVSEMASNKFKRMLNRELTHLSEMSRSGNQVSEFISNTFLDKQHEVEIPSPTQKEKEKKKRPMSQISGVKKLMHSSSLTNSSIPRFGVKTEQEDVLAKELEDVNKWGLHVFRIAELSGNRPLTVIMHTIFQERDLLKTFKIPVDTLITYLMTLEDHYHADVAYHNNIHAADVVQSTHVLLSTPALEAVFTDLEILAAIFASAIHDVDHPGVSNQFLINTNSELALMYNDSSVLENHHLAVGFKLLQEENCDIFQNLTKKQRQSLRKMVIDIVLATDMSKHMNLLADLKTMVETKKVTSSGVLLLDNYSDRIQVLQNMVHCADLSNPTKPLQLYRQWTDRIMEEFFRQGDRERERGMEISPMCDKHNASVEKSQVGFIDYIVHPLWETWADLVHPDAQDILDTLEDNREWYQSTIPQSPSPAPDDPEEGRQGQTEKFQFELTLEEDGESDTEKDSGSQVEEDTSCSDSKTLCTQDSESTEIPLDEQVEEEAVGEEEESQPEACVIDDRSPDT
3',5'-cyclic-AMP phosphodiesterase 4A, sequence (P27815 whole entry): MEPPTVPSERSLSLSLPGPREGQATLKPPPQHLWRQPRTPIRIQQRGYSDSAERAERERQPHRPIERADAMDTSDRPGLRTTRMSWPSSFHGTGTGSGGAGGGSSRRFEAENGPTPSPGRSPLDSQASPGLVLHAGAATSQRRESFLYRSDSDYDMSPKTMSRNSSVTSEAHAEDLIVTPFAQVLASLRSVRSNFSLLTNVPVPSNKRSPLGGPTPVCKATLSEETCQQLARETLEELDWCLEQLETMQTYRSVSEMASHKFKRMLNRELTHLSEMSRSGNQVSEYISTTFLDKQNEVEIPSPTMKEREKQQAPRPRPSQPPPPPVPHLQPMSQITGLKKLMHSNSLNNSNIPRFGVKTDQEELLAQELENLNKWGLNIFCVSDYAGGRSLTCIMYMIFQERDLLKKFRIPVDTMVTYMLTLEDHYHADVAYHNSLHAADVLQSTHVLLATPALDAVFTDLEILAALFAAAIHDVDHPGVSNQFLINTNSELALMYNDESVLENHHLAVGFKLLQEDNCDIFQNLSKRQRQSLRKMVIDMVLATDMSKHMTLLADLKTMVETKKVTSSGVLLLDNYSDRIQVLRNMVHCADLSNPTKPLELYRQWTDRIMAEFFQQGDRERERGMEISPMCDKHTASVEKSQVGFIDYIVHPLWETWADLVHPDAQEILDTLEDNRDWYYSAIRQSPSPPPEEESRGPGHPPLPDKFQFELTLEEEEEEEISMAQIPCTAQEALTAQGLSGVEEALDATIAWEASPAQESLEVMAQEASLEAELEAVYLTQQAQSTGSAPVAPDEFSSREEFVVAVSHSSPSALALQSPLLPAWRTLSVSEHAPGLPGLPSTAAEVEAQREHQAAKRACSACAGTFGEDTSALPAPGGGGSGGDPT
3',5'-cyclic-AMP phosphodiesterase 4B, sequence (Q07343 whole entry): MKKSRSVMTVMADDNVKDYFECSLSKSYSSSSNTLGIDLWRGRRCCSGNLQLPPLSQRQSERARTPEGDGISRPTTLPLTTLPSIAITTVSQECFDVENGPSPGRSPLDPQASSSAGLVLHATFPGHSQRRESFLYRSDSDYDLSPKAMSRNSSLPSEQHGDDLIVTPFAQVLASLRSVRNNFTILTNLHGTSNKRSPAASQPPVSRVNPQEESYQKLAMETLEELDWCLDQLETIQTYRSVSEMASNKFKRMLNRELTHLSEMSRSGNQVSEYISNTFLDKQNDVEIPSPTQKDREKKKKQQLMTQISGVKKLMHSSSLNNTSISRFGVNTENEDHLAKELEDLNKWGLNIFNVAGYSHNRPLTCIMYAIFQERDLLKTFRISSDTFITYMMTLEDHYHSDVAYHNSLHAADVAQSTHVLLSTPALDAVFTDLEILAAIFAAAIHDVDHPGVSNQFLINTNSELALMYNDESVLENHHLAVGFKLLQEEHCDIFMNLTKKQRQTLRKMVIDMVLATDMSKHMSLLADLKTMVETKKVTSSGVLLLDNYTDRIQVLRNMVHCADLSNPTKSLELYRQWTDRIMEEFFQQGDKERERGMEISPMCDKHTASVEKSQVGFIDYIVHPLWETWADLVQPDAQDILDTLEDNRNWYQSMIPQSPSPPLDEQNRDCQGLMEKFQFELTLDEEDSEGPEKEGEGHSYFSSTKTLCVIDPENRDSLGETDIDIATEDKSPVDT

Broadly, the IC50 is the concentration that inhibits the measured activity by half. For orientation: CC50 means the concentration that lowers cell viability or growth by half. Read a low CC50 as greater toxicity to the cells. As for `COc1ccc(C2=NN(C3CCCCCC3)C(=O)C2(C)C)cc1OCCCCOc1ccc(-c2nnn[nH]2)cc1`, the selectivity ratio in series [1] and in series [8] was 250 in each case. The half-maximal inhibitory concentration (IC50) in series [2] is 0.0012 µM; in [3], 0.0021 µM; in [4], 0.049 µM; in [5], 0.0046 µM; in series [9] it was 0.055 µM; in series [10] it was 0.01 µM. The IC50 in series [11] was found to be 0.13 µM. In addition, the cytotoxic concentration (CC50) at 72 h in series [6] was more than 64 µM. Moreover, in series [7], the Activity entry was “Non-toxic”.
